In ChEMBL document CHEMBL2311431, “Synthesis and biological evaluation of some 5-arylidene-2-(1,3-thiazol-2-ylimino)-1,3-thiazolidin-4-ones as dual anti-inflammatory/antimicrobial agents” (Bioorg Med Chem, 2013):
Converted amounts (≈) assume the structure as drawn.

Key:
[1] = Inhibition of soybean lipoxygenase assessed as inhibition of sodium linolate conversion to 13-hydroperoxylinoleic acid after 4 mins by spectrophotometry; parameters: species or system Glycine max; conditions: read-out: IC50
Aspergillus niger [2] = experiment: Fungicidal activity against Aspergillus niger ATCC 6275 after 72 hrs by serial subcultivation method; assay type: functional; conditions: ATCC 6275, 72 h
Bacillus cereus [3] = experiment: Bactericidal activity against Bacillus cereus clinical isolate after 72 hrs by serial subcultivation method; assay type: functional
Talaromyces funiculosus [4] = experiment: Fungicidal activity against Penicillium funiculosum ATCC 36839 after 72 hrs by serial subcultivation method; assay type: functional; conditions: ATCC 36839, 72 h
Trichoderma viride [5] = experiment: Fungicidal activity against Trichoderma viride IAM 5061 after 72 hrs by serial subcultivation method; assay type: functional; conditions: IAM 5061, 72 h
Aspergillus flavus [6] = experiment: Fungicidal activity against Aspergillus flavus ATCC 9643 after 72 hrs by serial subcultivation method; assay type: functional; conditions: ATCC 9643, 72 h
Bacillus cereus [7] = experiment: Antibacterial activity against Bacillus cereus clinical isolate after 24 hr by microdilution test; assay type: functional
Method in brief: (§1)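 Broth microdilution in LB medium, about 1.0×10^4 cfu per well; compounds from 1 mg/ml stocks in 5% DMSO. Incubated 24 h. MIC is the lowest concentration with no visible growth under a binocular microscope. Run in duplicate, repeated three times.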

Escherichia coli [8] = experiment: Bactericidal activity against Escherichia coli ATCC 35210 after 72 hrs by serial subcultivation method; assay type: functional; conditions: ATCC 35210, 72 h
Staphylococcus aureus [9] = experiment: Antibacterial activity against Staphylococcus aureus ATCC 6538 after 24 hr by microdilution test; assay type: functional; conditions: ATCC 6538, 24 h; method in brief: as §1
Penicillium ochrochloron [10] = experiment: Antifungal activity against Penicillium ochrochloron ATCC 9112 after 72 hrs by serial dilution technique; assay type: functional; conditions: ATCC 9112, 72 h
Method in brief: (§2)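 Serial dilution in malt broth; compounds from 1 mg/ml stocks in 5% DMSO; 72 h at 28 °C. MIC is the lowest concentration with no visible growth under a binocular microscope. Run in duplicate, repeated three times.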

[11] = biological target: T1, Prostaglandin G/H synthase 1 (Ovis aries) (UniProt P05979); experiment: Inhibition of ovine COX1 assessed as inhibition of PGF2a production by enzyme immunoassay; parameters: concentration or dose not given beside the values; conditions: concentration not given here
T1 sequence (whole entry): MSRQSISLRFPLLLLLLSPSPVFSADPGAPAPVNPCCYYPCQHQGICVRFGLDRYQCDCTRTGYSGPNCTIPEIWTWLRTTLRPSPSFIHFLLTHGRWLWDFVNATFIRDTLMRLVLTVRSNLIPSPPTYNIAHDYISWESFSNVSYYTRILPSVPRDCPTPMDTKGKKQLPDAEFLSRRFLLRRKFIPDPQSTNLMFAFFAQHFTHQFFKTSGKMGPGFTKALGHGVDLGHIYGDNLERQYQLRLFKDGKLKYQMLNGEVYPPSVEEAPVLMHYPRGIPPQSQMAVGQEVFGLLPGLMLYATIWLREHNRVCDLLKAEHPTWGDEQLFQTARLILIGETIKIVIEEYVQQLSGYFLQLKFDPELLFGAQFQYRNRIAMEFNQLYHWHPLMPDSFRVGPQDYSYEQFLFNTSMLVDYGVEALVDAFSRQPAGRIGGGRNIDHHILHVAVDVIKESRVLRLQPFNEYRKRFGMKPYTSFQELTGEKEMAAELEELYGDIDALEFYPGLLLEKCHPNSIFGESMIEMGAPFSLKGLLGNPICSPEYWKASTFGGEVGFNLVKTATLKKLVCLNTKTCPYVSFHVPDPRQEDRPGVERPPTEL
Method in brief: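 Ovine COX-1 from a commercial screening kit, tested with 0.1 µM arachidonic acid, which is below the saturating level. COX-derived PGH2 is reduced by SnCl2 to PGF2a, quantified by enzyme immunoassay with a broad prostaglandin antibody. At least triplicate.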

Aspergillus flavus [12] = experiment: Antifungal activity against Aspergillus flavus ATCC 9643 after 72 hrs by serial dilution technique; assay type: functional; conditions: ATCC 9643, 72 h; method in brief: as §2
Micrococcus flavus [13] = experiment: Bactericidal activity against Micrococcus flavus ATCC 10240 after 72 hrs by serial subcultivation method; assay type: functional; conditions: ATCC 10240, 72 h
Listeria monocytogenes [14] = experiment: Bactericidal activity against Listeria monocytogenes NCTC 7973 after 72 hrs by serial subcultivation method; assay type: functional; conditions: NCTC 7973, 72 h
Aspergillus fumigatus [15] = experiment: Fungicidal activity against Aspergillus fumigatus after 72 hrs by serial subcultivation method; assay type: functional
Talaromyces funiculosus [16] = experiment: Antifungal activity against Penicillium funiculosum ATCC 36839 after 72 hrs by serial dilution technique; assay type: functional; conditions: ATCC 36839, 72 h; method in brief: as §2
Trichoderma viride [17] = experiment: Antifungal activity against Trichoderma viride IAM 5061 after 72 hrs by serial dilution technique; assay type: functional; conditions: IAM 5061, 72 h; method in brief: as §2
Mus musculus [18] = experiment: Antiinflammatory activity in AKR mouse assessed as inhibition of carrageenan-induced paw edema at 0.01 mmol/kg, ip measured after 3.5 hrs of carrageenan-challenge; assay type: functional
Method in brief: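 AKR mice of both sexes (pregnant females excluded), 6-10 per group, fasted during the experiment. Edema induced by intradermal 0.05 mL of 2% carrageenin into the right hind paw. Compound given at 0.01 mmol/kg ip, suspended in water with Tween-80, at the same time as carrageenin.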

Listeria monocytogenes [19] = experiment: Antibacterial activity against Listeria monocytogenes NCTC 7973 after 24 hr by microdilution test; assay type: functional; conditions: NCTC 7973, 24 h; method in brief: as §1
Aspergillus niger [20] = experiment: Antifungal activity against Aspergillus niger ATCC 6275 after 72 hrs by serial dilution technique; assay type: functional; conditions: ATCC 6275, 72 h; method in brief: as §2
Escherichia coli [21] = experiment: Antibacterial activity against Escherichia coli ATCC 35210 after 24 hr by microdilution test; assay type: functional; conditions: ATCC 35210, 24 h; method in brief: as §1
Penicillium ochrochloron [22] = experiment: Fungicidal activity against Penicillium ochrochloron ATCC 9112 after 72 hrs by serial subcultivation method; assay type: functional; conditions: ATCC 9112, 72 h
Staphylococcus aureus [23] = experiment: Bactericidal activity against Staphylococcus aureus ATCC 6538 after 72 hrs by serial subcultivation method; assay type: functional; conditions: ATCC 6538, 72 h
Mus musculus [24] = experiment: Acute toxicity in AKR mouse up to 0.5 mmol/kg, ip; assay type: organism-based; conditions: in vivo
Pseudomonas aeruginosa [25] = experiment: Antibacterial activity against Pseudomonas aeruginosa ATCC 27853 after 24 hr by microdilution test; assay type: functional; conditions: ATCC 27853, 24 h; method in brief: as §1
Aspergillus fumigatus [26] = experiment: Antifungal activity against Aspergillus fumigatus after 72 hrs by serial dilution technique; assay type: functional; method in brief: as §2
Micrococcus flavus [27] = experiment: Antibacterial activity against Micrococcus flavus ATCC 10240 after 24 hr by microdilution test; assay type: functional; conditions: ATCC 10240, 24 h; method in brief: as §1
Pseudomonas aeruginosa [28] = experiment: Bactericidal activity against Pseudomonas aeruginosa ATCC 27853 after 72 hrs by serial subcultivation method; assay type: functional; conditions: ATCC 27853, 72 h

## Cc1cnc(/N=C2\NC(=O)/C(=C/c3ccc([N+](=O)[O-])cc3)S2)s1
[1]
  IC50: 79 µM
Aspergillus niger [2]
  MFC: 31.5 µM (≈ 10.9 µg/mL)
Bacillus cereus [3]
  MBC: 29 µM (≈ 10 µg/mL)
Talaromyces funiculosus [4]
  MFC: 31.5 µM (≈ 10.9 µg/mL)
Trichoderma viride [5]
  MFC: 31.5 µM (≈ 10.9 µg/mL)
Aspergillus flavus [6]
  MFC: 31.5 µM (≈ 10.9 µg/mL)
Bacillus cereus [7]
  MIC: 29 µM (≈ 10 µg/mL)
Escherichia coli [8]
  MBC: 232 µM (≈ 80.4 µg/mL)
Staphylococcus aureus [9]
  MIC: 116 µM (≈ 40.2 µg/mL)
Penicillium ochrochloron [10]
  MIC: 15.8 µM (≈ 5.47 µg/mL)
[11]
  inhibition: 68%
Aspergillus flavus [12]
  MIC: 15.8 µM (≈ 5.47 µg/mL)
Micrococcus flavus [13]
  MBC: 29 µM (≈ 10 µg/mL)
Listeria monocytogenes [14]
  MBC: 29 µM (≈ 10 µg/mL)
Aspergillus fumigatus [15]
  MFC: 31.5 µM (≈ 10.9 µg/mL)
Talaromyces funiculosus [16]
  MIC: 15.8 µM (≈ 5.47 µg/mL)
Trichoderma viride [17]
  MIC: 15.8 µM (≈ 5.47 µg/mL)
Mus musculus [18]
  inhibition in vivo at 10 µmol/kg: 55.4%
Listeria monocytogenes [19]
  MIC: 29 µM (≈ 10 µg/mL)
Aspergillus niger [20]
  MIC: 15.8 µM (≈ 5.47 µg/mL)
Escherichia coli [21]
  MIC: 116 µM (≈ 40.2 µg/mL)
Penicillium ochrochloron [22]
  MFC: 31.5 µM (≈ 10.9 µg/mL)
Staphylococcus aureus [23]
  MBC: 232 µM (≈ 80.4 µg/mL)
Mus musculus [24]
  Activity: Non-toxic
Pseudomonas aeruginosa [25]
  MIC: 29 µM (≈ 10 µg/mL)
Aspergillus fumigatus [26]
  MIC: 15.8 µM (≈ 5.47 µg/mL)
Micrococcus flavus [27]
  MIC: 29 µM (≈ 10 µg/mL)
Pseudomonas aeruginosa [28]
  MBC: 116 µM (≈ 40.2 µg/mL)

## COc1ccc(OC)c(/C=C2\S/C(=N/c3nccs3)NC2=O)c1
[1]
  IC50: 52 µM
Aspergillus niger [2]
  MFC: 290 µM (≈ 101 µg/mL)
Bacillus cereus [3]
  MBC: 348 µM (≈ 121 µg/mL)
Talaromyces funiculosus [4]
  MFC: 58 µM (≈ 20.2 µg/mL)
Trichoderma viride [5]
  MFC: 348 µM (≈ 121 µg/mL)
Aspergillus flavus [6]
  MFC: 348 µM (≈ 121 µg/mL)
Bacillus cereus [7]
  MIC: 232 µM (≈ 80.6 µg/mL)
Escherichia coli [8]
  MBC: 464 µM (≈ 161 µg/mL)
Staphylococcus aureus [9]
  MIC: 232 µM (≈ 80.6 µg/mL)
Penicillium ochrochloron [10]
  MIC: 58 µM (≈ 20.2 µg/mL)
[11]
  inhibition: 85%
Aspergillus flavus [12]
  MIC: 290 µM (≈ 101 µg/mL)
Micrococcus flavus [13]
  MBC: 290 µM (≈ 101 µg/mL)
Listeria monocytogenes [14]
  MBC: 230 µM (≈ 79.9 µg/mL)
Aspergillus fumigatus [15]
  MFC: 348 µM (≈ 121 µg/mL)
Talaromyces funiculosus [16]
  MIC: 7.3 µM (≈ 2.54 µg/mL)
Trichoderma viride [17]
  MIC: 58 µM (≈ 20.2 µg/mL)
Mus musculus [18]
  inhibition in vivo at 10 µmol/kg: 26%
Listeria monocytogenes [19]
  MIC: 58 µM (≈ 20.2 µg/mL)
Aspergillus niger [20]
  MIC: 232 µM (≈ 80.6 µg/mL)
Escherichia coli [21]
  MIC: 406 µM (≈ 141 µg/mL)
Penicillium ochrochloron [22]
  MFC: 116 µM (≈ 40.3 µg/mL)
Staphylococcus aureus [23]
  MBC: 348 µM (≈ 121 µg/mL)
Mus musculus [24]
  Activity: Non-toxic
Pseudomonas aeruginosa [25]
  MIC: 290 µM (≈ 101 µg/mL)
Aspergillus fumigatus [26]
  MIC: 233 µM (≈ 80.9 µg/mL)
Micrococcus flavus [27]
  MIC: 232 µM (≈ 80.6 µg/mL)
Pseudomonas aeruginosa [28]
  MBC: 406 µM (≈ 141 µg/mL)
